Measurements collected from several papers.
Lines come from different studies, so protocols differ.
Target: Tyrosine-protein kinase receptor UFO (AXL, Homo sapiens, UniProt P30530)
Concentration: 1 µM
One construct used (P30530 26-894): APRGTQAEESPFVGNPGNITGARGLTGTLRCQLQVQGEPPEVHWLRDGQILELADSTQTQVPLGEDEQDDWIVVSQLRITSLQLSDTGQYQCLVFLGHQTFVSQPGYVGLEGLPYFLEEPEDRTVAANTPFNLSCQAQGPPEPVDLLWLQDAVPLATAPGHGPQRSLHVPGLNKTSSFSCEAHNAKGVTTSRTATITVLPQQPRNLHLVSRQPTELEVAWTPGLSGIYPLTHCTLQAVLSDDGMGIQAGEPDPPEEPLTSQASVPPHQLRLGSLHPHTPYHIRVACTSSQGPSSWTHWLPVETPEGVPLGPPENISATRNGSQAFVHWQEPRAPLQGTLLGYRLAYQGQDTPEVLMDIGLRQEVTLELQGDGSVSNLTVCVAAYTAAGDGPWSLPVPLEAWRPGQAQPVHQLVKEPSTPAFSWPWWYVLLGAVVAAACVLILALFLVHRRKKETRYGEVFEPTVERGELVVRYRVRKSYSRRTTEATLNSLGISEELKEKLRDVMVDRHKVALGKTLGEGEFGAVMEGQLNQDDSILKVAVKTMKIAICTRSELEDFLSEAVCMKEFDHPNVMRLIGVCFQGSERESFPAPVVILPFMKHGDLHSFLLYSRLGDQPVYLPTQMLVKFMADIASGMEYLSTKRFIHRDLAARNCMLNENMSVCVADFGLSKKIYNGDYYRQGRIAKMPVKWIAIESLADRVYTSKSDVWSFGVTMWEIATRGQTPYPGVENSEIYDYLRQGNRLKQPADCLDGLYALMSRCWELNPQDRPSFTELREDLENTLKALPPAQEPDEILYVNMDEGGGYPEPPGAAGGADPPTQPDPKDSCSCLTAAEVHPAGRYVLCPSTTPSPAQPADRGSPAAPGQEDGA

Structure (SMILES) | test | measurement | value
C#Cc1cnc(Nc2ccc(CO)nc2)nc1Nc1ccccc1S(C)(=O)=NC#N (centres unmarked) | enzyme activity, inhibitor | remaining activity | 27.6%
C=CC(=O)N1CCC([C@@H]2CCNc3c(C(N)=O)c(-c4ccc(Oc5ccccc5)cc4)nn32)CC1 | enzyme activity, inhibitor | inhibition | 0%
C[C@]1(O)CCCN(c2nc(Nc3ccc(S(=O)(=O)N[C@H]4CC[C@H](CN5CCN(c6ccc(C7CCC(=O)NC7=O)cc6F)CC5)CC4)cc3Cl)ncc2C(F)(F)F)C1 (some centres unmarked) | binding, competition with immobilised ligand | remaining binding | 98%
C#Cc1cnc(Nc2ccnc(CO)c2)nc1Nc1ccccc1S(C)(=O)=NC#N (centres unmarked) | enzyme activity, inhibitor | remaining activity | 26.1%
C[C@H]1CC[C@H](n2c3cnccc3c3cnc(Nc4ccc5c(n4)CCN(C(=O)CO)C5)nc32)CC1 | binding, competition with immobilised ligand | remaining binding | 81%
Cc1cc(S(=O)(=O)N[C@H]2CC[C@H](CN3CCN(c4ccc(C5CCC(=O)NC5=O)cc4F)CC3)CC2)ccc1Nc1ncc(C(F)(F)F)c(N2CCC[C@](C)(O)C2)n1 (some centres unmarked) | binding, competition with immobilised ligand | remaining binding | 56%
C=CC(=O)N1CCC[C@@H](n2nc(-c3ccc(Oc4ccccc4)cc3)c3c(N)ncnc32)C1 | enzyme activity, inhibitor | inhibition | 34%
CN1CCN(C(=O)c2ccc(NC(=O)Nc3ccc(N(C)c4ccnc(Nc5ccc(CS(C)(=O)=O)cc5)n4)cc3)cc2)CC1 | binding, competition with immobilised ligand | remaining binding | 9.7%
